From ChEMBL document CHEMBL4765243, “Discovery of Novel Bromophenol-Thiosemicarbazone Hybrids as Potent Selective Inhibitors of Poly(ADP-ribose) Polymerase-1 (PARP-1) for Use in Cancer” (J Med Chem, 2019) come the findings set out here.

Data set [1] in a line: Selectivity index, ratio of IC50 for inhibition of human recombinant N-terminal GST-tagged PARP-2 to IC50 for inhibition of human recombinant GST-tagged PARP-1.
For data set [2], the target named is T1, Poly [ADP-ribose] polymerase 1 (Homo sapiens, UniProt P09874). The data set can be described thus: Inhibition of human recombinant GST-tagged PARP-1 expressed in Escherichia coli assessed as reduction in NAD+-dependent ADP ribosylation incubated for 30 mins in presence and NAD by resazurin dye based fluorescence analysis. For orientation: Resazurin is reduced to fluorescent resorufin, in cell work by metabolically active cells.

A short description of data set [3]: Cytotoxicity against human HL7702 cells assessed as cell growth inhibition at 20 uM incubated for 48 hrs by MTT assay relative to control. The format is cell-based. As to conditions: HL7702 (L02) cells. (In general: Tetrazolium assays rely on reduction of a dye to a coloured formazan, in cell work by metabolically active cells.)
Data set [4] deals with Bel-7402. Put plainly: Antiproliferative activity against human Bel-7402 cells assessed as cell growth inhibition at 20 uM incubated for 48 hrs by MTT assay relative to control. The format is functional.
In data set [5] the target is T1, Poly [ADP-ribose] polymerase 1. Conditions: dose 100.0 nM, time 30.0 min.
Data set [6] has as its system Caco-2. Put plainly: Antiproliferative activity against human Caco-2 cells assessed as cell growth inhibition incubated for 48 hrs by MTT assay. The class given is functional, cell-based. Conditions: Caco-2, 48 h. The method, boiled down:
(§1)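 Cells seeded in 96-well plates and exposed to compounds for 48 h; viability read by MTT. Each experiment repeated three times. SK-OV-3 grown in McCOY's 5A, Bel-7402 and HL-7702 in RPMI-1640, HepG2 in DMEM, Caco-2 in MEM.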

Data set [7] has as its system HepG2. Put plainly: Antiproliferative activity against human HepG2 cells assessed as cell growth inhibition incubated for 48 hrs by MTT assay. The format is functional, cell-based. As to conditions: HepG2, 48 h. In outline:
as §1

Data set [8] relates to HepG2. The data set can be described thus: Antiproliferative activity against human HepG2 cells assessed as cell growth inhibition at 20 uM incubated for 48 hrs by MTT assay relative to control. The class given is functional.
Data set [9] relates to Bel-7402. Put plainly: Antiproliferative activity against human Bel-7402 cells assessed as cell growth inhibition incubated for 48 hrs by MTT assay. The format is functional, cell-based. Conditions: Bel-7402, 48 h. In outline:
as §1

Data set [10] concerns SK-OV-3. The data set can be described thus: Antiproliferative activity against human SK-OV-3 cells assessed as cell growth inhibition incubated for 48 hrs by MTT assay. As to conditions: SK-OV-3, 48 h. The format is functional, cell-based. The method, boiled down: as §1
Data set [11] addresses Poly [ADP-ribose] polymerase 2 (Homo sapiens, UniProt Q9UGN5). The data set can be described thus: Inhibition of human recombinant N-terminal GST-tagged PARP-2 expressed in Baculovirus infected Sf9 cells assessed as reduction in NAD+-dependent ADP ribosylation using histone mixture (H2A and H2B) as substrate in presence of activated DNA incubated for 30 mins by chemiluminescence assay.

Data set [12] has as its system Caco-2. The data set can be described thus: Antiproliferative activity against human Caco-2 cells assessed as cell growth inhibition at 20 uM incubated for 48 hrs by MTT assay relative to control. The format is functional.
Data set [13] deals with SK-OV-3. Put plainly: Antiproliferative activity against human SK-OV-3 cells assessed as cell growth inhibition at 20 uM incubated for 48 hrs by MTT assay relative to control. The format is functional.
The subject of data set [14] is L02. Put plainly: Cytotoxicity against human HL7702 cells assessed as cell growth inhibition incubated for 48 hrs by MTT assay. The class given is cell-based. As to conditions: L02, 48 h. In outline: as §1
Data set [15] in a line: Toxicity in Balb/c nude mouse xenografted with human SKOV3 cells assessed as change in body weight at 25 mg/kg, po for 21 days and measured every third day. The class given is organism-based. Conditions: in vivo, 504 h, time 21 day. In outline: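 Female BALB/c nu/nu mice, 6-8 weeks old, kept under SPF conditions. Each received 5×10^6 SK-OV-3 cells s.c. At 80–120 mm3 tumour volume, mice were split into four groups (n=6). […] Caliper measurement every three days; volume = X × (Y2/2).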

Each structure is given as a SMILES string.

T1 sequence (P09874 whole entry): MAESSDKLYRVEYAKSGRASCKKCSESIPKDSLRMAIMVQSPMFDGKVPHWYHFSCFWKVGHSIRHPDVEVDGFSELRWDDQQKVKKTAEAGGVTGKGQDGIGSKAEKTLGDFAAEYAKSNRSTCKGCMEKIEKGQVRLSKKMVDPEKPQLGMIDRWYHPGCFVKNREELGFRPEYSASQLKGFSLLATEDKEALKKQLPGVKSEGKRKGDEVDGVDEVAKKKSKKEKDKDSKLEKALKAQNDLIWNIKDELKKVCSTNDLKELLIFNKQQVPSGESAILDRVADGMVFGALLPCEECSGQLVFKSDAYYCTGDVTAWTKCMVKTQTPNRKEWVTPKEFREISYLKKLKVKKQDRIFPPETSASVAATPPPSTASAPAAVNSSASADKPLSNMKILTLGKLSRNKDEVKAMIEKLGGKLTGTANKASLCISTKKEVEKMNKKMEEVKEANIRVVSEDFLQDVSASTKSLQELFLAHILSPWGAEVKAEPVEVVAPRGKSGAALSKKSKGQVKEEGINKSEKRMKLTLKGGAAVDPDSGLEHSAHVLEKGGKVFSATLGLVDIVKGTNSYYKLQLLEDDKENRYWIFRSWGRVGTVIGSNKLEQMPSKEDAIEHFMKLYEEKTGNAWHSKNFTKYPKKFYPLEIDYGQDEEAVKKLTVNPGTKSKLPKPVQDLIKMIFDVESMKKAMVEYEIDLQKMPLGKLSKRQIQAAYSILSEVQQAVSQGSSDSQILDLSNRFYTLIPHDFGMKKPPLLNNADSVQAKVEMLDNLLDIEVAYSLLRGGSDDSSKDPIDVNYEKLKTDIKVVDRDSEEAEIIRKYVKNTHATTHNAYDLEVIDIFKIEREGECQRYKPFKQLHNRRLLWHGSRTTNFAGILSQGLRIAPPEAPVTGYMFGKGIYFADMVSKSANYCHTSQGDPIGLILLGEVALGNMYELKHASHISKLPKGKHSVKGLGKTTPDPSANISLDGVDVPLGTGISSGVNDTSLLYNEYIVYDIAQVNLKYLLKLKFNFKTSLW
Sequence of Poly [ADP-ribose] polymerase 2 (Q9UGN5 whole entry): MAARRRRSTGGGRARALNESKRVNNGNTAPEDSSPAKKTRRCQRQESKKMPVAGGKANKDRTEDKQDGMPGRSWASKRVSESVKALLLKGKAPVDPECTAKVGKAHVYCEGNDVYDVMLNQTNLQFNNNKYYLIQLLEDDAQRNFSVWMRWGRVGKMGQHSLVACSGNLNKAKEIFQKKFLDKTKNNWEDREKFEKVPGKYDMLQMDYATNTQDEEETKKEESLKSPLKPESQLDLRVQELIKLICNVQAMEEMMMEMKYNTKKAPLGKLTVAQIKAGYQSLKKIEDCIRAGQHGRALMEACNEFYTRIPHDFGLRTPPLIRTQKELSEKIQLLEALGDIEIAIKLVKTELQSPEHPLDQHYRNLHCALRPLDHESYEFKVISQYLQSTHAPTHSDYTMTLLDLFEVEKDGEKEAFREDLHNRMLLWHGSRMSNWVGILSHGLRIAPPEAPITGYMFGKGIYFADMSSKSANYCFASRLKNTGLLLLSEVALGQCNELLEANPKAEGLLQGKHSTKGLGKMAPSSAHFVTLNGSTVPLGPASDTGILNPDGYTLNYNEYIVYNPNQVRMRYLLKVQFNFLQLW

In general, IC50 refers to the midpoint of a concentration-inhibition curve. Usually inhibition stands for how much of the control response was suppressed. Regarding `COc1cc(/C=N/NC(=S)NCCCN2CCOCC2)c(Br)c(Br)c1OC`, the Ratio IC50 in data set [1] is above 5.37. The half-maximal inhibitory concentration (IC50) in data set [2] was 0.186 µM; in [6] it was 15.9 µM; in data set [7] it was 26.3 µM; in [9], 24 µM; in data set [10], 18.2 µM; in data set [11], above 1 µM. Further, the IC50 in [14] came to 28.9 µM. Also, the inhibition at 48 h, 20 µM in data set [3] is 51%. Besides, the inhibition at 20 µM in data set [4] was determined as 89.7%; in [8], 40.2%; in data set [12] it was 45.9%; in data set [13], 71.5%. In addition, the inhibition in data set [5] was 51.5%.

As for `O=C(c1cc(Cc2n[nH]c(=O)c3ccccc23)ccc1F)N1CCN(C(=O)C2CC2)CC1` [OLAPARIB], in data set [15], the Activity entry is given as “Non-Toxic”. Also, the IC50 in data set [6] is 65.5 µM; in [7], 42.4 µM; in [9], 35.5 µM; in data set [10], 3.15 µM; in [14], 25.8 µM.

Turning to `COc1cc(/C=N/NC(N)=S)c(Br)c(Br)c1O`, the Ratio IC50 in data set [1] was above 3.94. Further, the IC50 was 0.254 µM in data set [2] and above 1 µM in [11]. Moreover, the inhibition at 48 h, 20 µM in [3] is below 0%. For the same molecule, the inhibition at 20 µM worked out at 44.8% in [4], 50.8% in data set [8], 24.9% in [12] and 28% in [13]. The same molecule gave an inhibition in data set [5] of 61%.

Regarding `CCOC(=O)c1ccc(NC(=S)N/N=C/c2cc(OC)c(OC)c(Br)c2Br)cc1`, the Ratio IC50 in [1] is above 17.2. Besides, the IC50 in [2] was 0.0583 µM; in data set [6] it was 11.3 µM; in data set [7] it was 10.5 µM; in [9], 6.89 µM; in data set [10], 15.6 µM; in data set [11], above 1 µM. In addition, the IC50 in data set [14] came to 9.96 µM. The inhibition at 48 h, 20 µM in data set [3] came to 97.7%. The inhibition at 20 µM in [4] came to 71.9%; in data set [8] it was 73%; in data set [12], 76.5%; in data set [13], 70%. The inhibition in [5] amounted to 72.2%.

Turning to `NC(=S)N/N=C/c1cc(O)c(O)c(Br)c1Br`, the inhibition at 48 h, 20 µM in data set [3] was determined as 82.9%. Also, the inhibition at 20 µM in [4] was found to be 69.3%; in data set [8] it was 65.8%; in data set [12], 53.6%; in data set [13], 60.7%. In [5], this molecule came in with an inhibition of 37.1%. In addition, the IC50 in [6] amounted to 16.4 µM; in data set [7], 16 µM; in data set [9], 19.6 µM; in data set [10] it was 19.2 µM; in [14], 13.5 µM.

Regarding `COc1cc(/C=N/NC(=S)Nc2ccccc2)c(Br)c(Br)c1OC`, the inhibition at 48 h, 20 µM in [3] was 86.4%. Besides, the inhibition at 20 µM in data set [4] came out at 50.3%; in data set [8], 54.6%; in data set [12], 14.2%; in [13], 90.4%. The molecule also came in with an inhibition in data set [5] of 43.8%. For the same molecule, the IC50 stood at 9.97 µM in [6]; 25.7 µM in data set [7]; 30.2 µM in data set [9]; 9.25 µM in data set [10]; 22.6 µM in [14].

On to `CCOC(=O)c1ccc(NC(=S)N/N=C/c2cc(Br)c(OC)c(OC)c2)cc1`, for which the inhibition at 48 h, 20 µM in data set [3] came out at 84%. In addition, the inhibition at 20 µM came out at 39.4% in data set [4], 59.3% in data set [8], 55.5% in data set [12] and 60.4% in data set [13]. Also, the inhibition in [5] was 43.7%. Also, the IC50 in data set [6] amounted to 13.7 µM; in data set [7], 8.55 µM; in data set [9] it was 9.87 µM; in data set [10], 13.7 µM; in [14], 8.8 µM.
